From PubChem BioAssay
CHRM5 agonist: agonists of human muscarinic M5 receptor (CHRM5); CHO-K1 hM5 cells, Fluo-8 calcium fluorescence; 0% DMSO wells, 100% maximal acetylcholine response; activation, % at 3 µM; hit rate 0.19% among 360,000;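 active means activation above the run's mean over test compounds plus 3 SD, cut at about 23% in these data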;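 further: signal is peak over basal fluorescence ratio across the kinetic read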
M4 antag: antagonists of human muscarinic M4 receptor (CHRM4) | hit rate 0.73% among 360,000 | P08173 | CHO-hM4 cells, ACh EC80, Fluo-8 calcium fluorescence | inhibition, % at 3 µM;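 active means inhibition above its plate's cutoff, the mean inhibition of sample wells plus 3 SD, cut at about 27% in these data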;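 further: 0% = acetylcholine EC80 with DMSO and 100% = DMSO without agonist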
Target sequence (P08173 whole entry, looked up): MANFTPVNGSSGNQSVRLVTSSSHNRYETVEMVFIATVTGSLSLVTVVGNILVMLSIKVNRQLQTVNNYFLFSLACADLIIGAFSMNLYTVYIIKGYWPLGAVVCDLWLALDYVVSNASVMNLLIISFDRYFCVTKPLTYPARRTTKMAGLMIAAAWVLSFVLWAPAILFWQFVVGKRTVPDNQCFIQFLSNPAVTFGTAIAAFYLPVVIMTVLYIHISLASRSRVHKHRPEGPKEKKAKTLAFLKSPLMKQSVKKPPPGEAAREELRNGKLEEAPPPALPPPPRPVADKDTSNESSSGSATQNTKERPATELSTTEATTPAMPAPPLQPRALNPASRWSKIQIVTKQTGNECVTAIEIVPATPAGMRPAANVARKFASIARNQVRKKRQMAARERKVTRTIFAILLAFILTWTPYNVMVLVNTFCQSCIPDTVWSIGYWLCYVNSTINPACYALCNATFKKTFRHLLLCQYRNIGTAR
CHRM4 PAM: positive allosteric modulators of human muscarinic M4 receptor; P08173; hit rate 0.4% among 360,000; AID 624126; CHO-K1 hM4/Gqi5, Fluo-8 calcium fluorescence, ACh EC20; 0% = ACh EC20, 100% = maximal ACh; activation, % at 3 µM;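 active means activation above its plate's cutoff, the mean activation of sample wells plus 3 SD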
M5 antag: blocks acetylcholine activation of human M5 receptor; AID 624040; P08912; CHO-hM5 cells, Fluo-8 calcium fluorescence, ACh EC80; hit rate 0.59% among 360,000; inhibition, % at 3 µM;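 active means inhibition above a per-plate cutoff, the mean of that plate's test compounds plus 3 SD, cut at about 27% in these data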;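 further: 0% = acetylcholine EC80 with DMSO and 100% = DMSO without agonist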
M4 ag: CHRM4 agonism in calcium assay. P08173. CHO-K1 hM4/Gqi5, Fluo-8 calcium fluorescence; vehicle 0%, full acetylcholine response 100%. activation, % at 3 µM. hit rate 0.14% among 360,000. AID 624127;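 active means activation above the run mean over all test wells plus 3 SD, cut at about 32% in these data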;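 further: peak over basal fluorescence ratio per well then scaled between controls; 0% = DMSO wells and 100% = acetylcholine at EC100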
M5 PAM: CHRM5 positive allosteric modulation; P08912; CHO-K1 hM5, Fluo-8 calcium, ACh EC20 PAM; 0% = ACh EC20, 100% = ACh EC100; activation, % at 3 µM; hit rate 0.3% among 360,000; AID 624038;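 active means activation above the run cutoff, the mean activation of all test compounds plus 3 SD, cut at about 18% in these data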
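Measured by: Fluo-8 calcium fluorescence; material: human M5 receptor in CHO-K1 cells; schedule: Post-acetylcholine fluorescence recording 140 s; benchmarks: low control EC20 acetylcholine (0%), high control EC100 acetylcholine (100%); read-out: Max/basal fluorescence ratio as % of EC20–EC100 ACh window; compound: single dose, 3 µM nominal final test concentration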
Active calls of the source: *. In the library only some 1.8% were active in any assay of this set; here they are far more common.

SMILES | CHRM5 agonist | M4 antag | CHRM4 PAM | M5 antag | M4 ag | M5 PAM
CCCCCCCCCCOC(=O)Cn1c(COc2cccc(C)c2)[n+](C)c2ccccc21 | -25 | 38* | -13 | 19 | 0 | -20
CCCCN1C(=O)C(=O)N(CC(=O)Nc2ccccc2C(C)=O)C1=O | 0 | 3 | 4 | 5 | 0 | 7
O=C(Nc1ccc(Cl)cc1)Nc1ccc(N2CCCC2)c(S(=O)(=O)Nc2ccccc2Cl)c1 | -1 | 16 | -5 | 27* | 6 | -15
OCC[C@@H]1C[C@@H](O)[C@H](O)[C@]2(CCc3ccccc3CO2)O1 | -1 | 1 | 3 | 13 | 1 | -1
COc1ccccc1N(C)S(=O)(=O)c1ccc(C(=O)NCc2ccc3c(c2)OCO3)cc1 | 3 | 10 | -16 | 8 | 18 | -15
COc1ccc(N2Cc3ccc(OC)c(OC)c3C2=O)cc1 | -3 | 60* | -18 | 16 | 0 | -9
O=C(Nc1ccccc1)C1CCCN(C(=O)c2ccc(Cl)cc2)C1 (stereo not given) | 6 | -11 | 3 | -11 | 4 | 0
CC(C)N1CCN(c2ccncc2S(=O)(=O)N2CCCCC2)CC1 | -3 | 24 | -11 | 65* | 0 | -20
CC(=O)Nc1ccc(NC(=O)c2cc[n+]([O-])cc2)cc1 | -3 | 4 | -7 | 29* | 1 | -6
OCCC1CN(Cc2cnc(-c3ccc(Cl)cc3)nc2)CCN1C1CCCCC1 (stereo not given) | -9 | 2 | -25 | 30* | 5 | -14
O=C(NCCN1CCOCC1)c1ccc2c(c1)N(Cc1ccccc1F)C(=O)CS2 | -15 | 47* | -17 | 1 | 0 | -8
COc1cccc(COc2cc3ccccc3nc2C)c1 | 3 | 24 | -2 | 31* | 9 | -16
COc1ccc(-c2cc(C(F)(F)F)nc(S(=O)(=O)CCCC(=O)Nc3cccc(O)c3)n2)cc1OC | -1 | 9 | -5 | 27* | 17 | -11
Nc1nc(CCOc2ccc(F)cc2)cs1 | -4 | -1 | -4 | 6 | 1 | 9
CCOc1nc(-c2ccccc2)ccc1-c1noc(COC)n1 | -7 | -3 | 17 | -12 | -1 | 18*
Cc1cccc(C)c1NC(=O)C(c1ccc(C(F)(F)F)cc1)n1c(=O)c(-c2cc3ccccc3[nH]2)nc2ccccc21 (stereo not given) | 5 | 8 | 1 | -3 | 0 | 3
S=c1[nH]nc(-c2ccncc2)n1/N=C/C=C/c1ccccc1 | 19 | -8 | 11 | 1 | 0 | 2
CCOc1ccc2cc(S(=O)(=O)N3CCN(C)CC3)ccc2c1 | -6 | -2 | 15* | 2 | 4 | 2
COc1ccc(NC(=O)c2nnn(CC(=O)Nc3ccc4c(c3)OCO4)c2N)cc1OC | -6 | 2 | 2 | 19 | 0 | -6
O=c1[nH]c(C(F)(F)C(F)(F)C(F)(F)F)no1 | 2 | -3 | 4 | 8 | -1 | -3
NC(=O)c1ccsc1NC(=O)COC(=O)/C=C/c1ccccc1 | 7 | 22 | -16 | 23 | 27 | -30
O=C(NC(c1ccc(-c2ccccc2)cc1)c1cnccn1)C1CCN(CCCOc2ccccc2)CC1 (stereo not given) | 7 | 4 | -14 | 4 | 36* | -6
Cc1nnc(NC(=O)CN2CCN(Cc3ccccc3)CC2)s1 | -2 | 4 | -2 | 8 | 1 | 2
Cc1cccc(C)c1C(O)c1ncc(-c2ccccc2C(F)(F)F)[nH]1 (stereo not given) | -2 | 3 | 3 | 3 | 1 | -3
CCCCC(CC(O)COCC(C)C)C(=O)NN (stereo not given) | -3 | 0 | 8 | -4 | 0 | 7
CSC(=S)N/N=C/c1ccc(N(C)C)cc1 | -1 | -2 | 0 | 10 | 0 | -1
